Source: ChEMBL document CHEMBL1129454, “HIV protease inhibitory bis-benzamide cyclic ureas: a quantitative structure-activity relationship analysis” (J Med Chem, 1996)

Key:
[1] = tested on: Human immunodeficiency virus 1; experiment: The concentration required to inhibit HIV-1 RNA synthesis by 90%. Viral RNA quantified by a sandwich hybridization assay; format: functional; conditions: Human immunodeficiency virus 1
Summary of the method: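 Susceptible T-cell lines grown in individual microtiter wells were infected with HIV. Cell-associated viral RNA was measured by RNA hybridization 3 days after infection. […] Assay SD was <±37%. Cytotoxicity was scored separately by tetrazolium dye metabolism, because RNA assay results are valid only at non-cytotoxic doses.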

[2] = biological target: T1, Human immunodeficiency virus type 1 protease (Human immunodeficiency virus 1, UniProt Q72874); experiment: Inhibitory activity against HIV-1 protease
Summary of the method: (§1)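 Cleavage products were separated by anion-exchange HPLC and the product quantified by fluorescence. Each compound was assayed at least twice and the mean reported; assay SD <±40%.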

[3] = biological target: T1, Human immunodeficiency virus type 1 protease; experiment: Binding affinity for HIV-1 protease; summary of the method: as §1

Compound `CC(C)NC(=O)c1cccc(CN2C(=O)N(Cc3cccc(C(=O)NC(C)C)c3)[C@H](Cc3ccccc3)[C@H](O)[C@@H](O)[C@H]2Cc2ccccc2)c1` has an IC90 [1] of 266 nM, a Ki [2] of 0.579 nM and a Ki [3] of 0.58 nM.
For `O=C(NO)c1cccc(CN2C(=O)N(Cc3cccc(C(=O)NO)c3)[C@H](Cc3ccccc3)[C@H](O)[C@@H](O)[C@H]2Cc2ccccc2)c1`, the IC90 [1] was 448 nM, the Ki [2] was 0.02 nM and the Ki [3] was 0.02 nM.
With `O=C(Nc1ccccn1)c1cccc(CN2C(=O)N(Cc3cccc(C(=O)Nc4ccccn4)c3)[C@H](Cc3ccccc3)[C@H](O)[C@@H](O)[C@H]2Cc2ccccc2)c1` the IC90 [1] was 2.8 nM, the Ki [2] was 0.043 nM and the Ki [3] was 0.01 nM.
For `CC(C)(C)NC(=O)[C@@H]1CN(Cc2cccnc2)CCN1C[C@@H](O)C[C@@H](Cc1ccccc1)C(=O)NC1c2ccccc2C[C@H]1O` (single isomer, unassigned), the IC90 [1] was 50 nM.
Work on `O=C(Nc1nc2ccccc2[nH]1)c1cccc(CN2C(=O)N(Cc3cccc(C(=O)Nc4nc5ccccc5[nH]4)c3)[C@H](Cc3ccccc3)[C@H](O)[C@@H](O)[C@H]2Cc2ccccc2)c1` yielded an IC90 [1] of 3.9 nM.
`Cc1ccc(NC(=O)c2cccc(CN3C(=O)N(Cc4cccc(C(=O)Nc5ccc(C)cn5)c4)[C@H](Cc4ccccc4)[C@H](O)[C@@H](O)[C@H]3Cc3ccccc3)c2)nc1` showed an IC90 [1] of 3.1 nM, a Ki [2] of 0.011 nM and a Ki [3] of 0.01 nM.
For `O=C(Nc1ccc(Br)cn1)c1cccc(CN2C(=O)N(Cc3cccc(C(=O)Nc4ccc(Br)cn4)c3)[C@H](Cc3ccccc3)[C@H](O)[C@@H](O)[C@H]2Cc2ccccc2)c1`, the IC90 [1] was 28.2 nM, the Ki [2] was 0.035 nM and the Ki [3] was 0.04 nM.
`Cc1ccnc(NC(=O)c2cccc(CN3C(=O)N(Cc4cccc(C(=O)Nc5cc(C)ccn5)c4)[C@H](Cc4ccccc4)[C@H](O)[C@@H](O)[C@H]3Cc3ccccc3)c2)c1` showed an IC90 [1] of 7.7 nM, a Ki [2] of 0.027 nM and a Ki [3] of 0.03 nM.
Work on `O=C(Nc1cccnc1)c1cccc(CN2C(=O)N(Cc3cccc(C(=O)Nc4cccnc4)c3)[C@H](Cc3ccccc3)[C@H](O)[C@@H](O)[C@H]2Cc2ccccc2)c1` yielded an IC90 [1] of 123 nM, a Ki [2] of 0.29 nM and a Ki [3] of 0.29 nM.
With `O=C(Nc1ncccn1)c1cccc(CN2C(=O)N(Cc3cccc(C(=O)Nc4ncccn4)c3)[C@H](Cc3ccccc3)[C@H](O)[C@@H](O)[C@H]2Cc2ccccc2)c1` the IC90 [1] was 220 nM, the Ki [2] was 0.152 nM and the Ki [3] was 0.15 nM.
`CCNC(=O)c1cccc(CN2C(=O)N(Cc3cccc(C(=O)NCC)c3)[C@H](Cc3ccccc3)[C@H](O)[C@@H](O)[C@H]2Cc2ccccc2)c1` gave an IC90 [1] of 139 nM, a Ki [2] of 0.21 nM and a Ki [3] of 0.21 nM.
Compound `Cc1cc(C)nc(NC(=O)c2cccc(CN3C(=O)N(Cc4cccc(C(=O)Nc5cc(C)cc(C)n5)c4)[C@H](Cc4ccccc4)[C@H](O)[C@@H](O)[C@H]3Cc3ccccc3)c2)c1` has an IC90 [1] of 6.6 nM, a Ki [2] of 0.016 nM and a Ki [3] of 0.02 nM.
In the case of `CC(C)CN(C[C@@H](O)[C@H](Cc1ccccc1)NC(=O)O[C@H]1CCOC1)S(=O)(=O)c1ccc(N)cc1`, the IC90 [1] is reported as 46 nM.
In the case of `NNC(=O)c1cccc(CN2C(=O)N(Cc3cccc(C(=O)NN)c3)[C@H](Cc3ccccc3)[C@H](O)[C@@H](O)[C@H]2Cc2ccccc2)c1`, the IC90 [1] is reported as 884 nM, the Ki [2] is reported as 0.018 nM and the Ki [3] is reported as 0.018 nM.
`O=C(Nc1nccs1)c1cccc(CN2C(=O)N(Cc3cccc(C(=O)Nc4nccs4)c3)[C@H](Cc3ccccc3)[C@H](O)[C@@H](O)[C@H]2Cc2ccccc2)c1` showed an IC90 [1] of 1.7 nM.
Work on `NC(=O)c1cccc(CN2C(=O)N(Cc3cccc(C(N)=O)c3)[C@H](Cc3ccccc3)[C@H](O)[C@@H](O)[C@H]2Cc2ccccc2)c1` yielded an IC90 [1] of 709 nM, a Ki [2] of 0.039 nM and a Ki [3] of 0.06 nM.
For `O=C1N(Cc2ccc(CO)cc2)[C@H](Cc2ccccc2)[C@H](O)[C@@H](O)[C@@H](Cc2ccccc2)N1Cc1ccc(CO)cc1` [DMP-323], the IC90 [1] was 115 nM.
Compound `CCCNC(=O)c1cccc(CN2C(=O)N(Cc3cccc(C(=O)NCCC)c3)[C@H](Cc3ccccc3)[C@H](O)[C@@H](O)[C@H]2Cc2ccccc2)c1` has an IC90 [1] of 259 nM, a Ki [2] of 0.359 nM and a Ki [3] of 0.28 nM.
`Cc1coc(NC(=O)c2cccc(CN3C(=O)N(Cc4cccc(C(=O)Nc5nc(C)co5)c4)[C@H](Cc4ccccc4)[C@H](O)[C@@H](O)[C@H]3Cc3ccccc3)c2)n1` gave an IC90 [1] of 59.6 nM and a Ki [2] of 0.064 nM.
For `O=C(Nc1cnccn1)c1cccc(CN2C(=O)N(Cc3cccc(C(=O)Nc4cnccn4)c3)[C@H](Cc3ccccc3)[C@H](O)[C@@H](O)[C@H]2Cc2ccccc2)c1`, the IC90 [1] was 3.5 nM, the Ki [2] was 0.018 nM and the Ki [3] was 0.02 nM.
`CNC(=O)c1cccc(CN2C(=O)N(Cc3cccc(C(=O)NC)c3)[C@H](Cc3ccccc3)[C@H](O)[C@@H](O)[C@H]2Cc2ccccc2)c1` (stereo in doubt; 31) gave a Ki [2] of 1.9 nM.
Compound `Cc1cccnc1NC(=O)c1cccc(CN2C(=O)N(Cc3cccc(C(=O)Nc4ncccc4C)c3)[C@H](Cc3ccccc3)[C@H](O)[C@@H](O)[C@H]2Cc2ccccc2)c1` has an IC90 [1] of 50.3 nM, a Ki [2] of 0.26 nM and a Ki [3] of 0.26 nM.
`CC(C)(C)NC(=O)c1cccc(CN2C(=O)N(Cc3cccc(C(=O)NC(C)(C)C)c3)[C@H](Cc3ccccc3)[C@H](O)[C@@H](O)[C@H]2Cc2ccccc2)c1` was tested, and the IC90 [1] was 717 nM, the Ki [2] was 2.4 nM and the Ki [3] was 2.6 nM.
For `O=C(Nc1ccncc1)c1cccc(CN2C(=O)N(Cc3cccc(C(=O)Nc4ccncc4)c3)[C@H](Cc3ccccc3)[C@H](O)[C@@H](O)[C@H]2Cc2ccccc2)c1`, the IC90 [1] was 93.7 nM, the Ki [2] was 0.41 nM and the Ki [3] was 0.41 nM.
`Cc1cnc(NC(=O)c2cccc(CN3C(=O)N(Cc4cccc(C(=O)Nc5ncc(C)s5)c4)[C@H](Cc4ccccc4)[C@H](O)[C@@H](O)[C@H]3Cc3ccccc3)c2)s1` showed an IC90 [1] of 17.8 nM and a Ki [2] of 0.014 nM.
`O=C(Nc1ncc[nH]1)c1cccc(CN2C(=O)N(Cc3cccc(C(=O)Nc4ncc[nH]4)c3)[C@H](Cc3ccccc3)[C@H](O)[C@@H](O)[C@H]2Cc2ccccc2)c1` showed an IC90 [1] of 45.5 nM and a Ki [2] of 0.014 nM.
In the case of `Cc1ccnc(NC(=O)c2cccc(CN3C(=O)N(Cc4cccc(C(=O)Nc5nccc(C)n5)c4)[C@H](Cc4ccccc4)[C@H](O)[C@@H](O)[C@H]3Cc3ccccc3)c2)n1`, the IC90 [1] is reported as 124 nM, the Ki [2] is reported as 0.115 nM and the Ki [3] is reported as 0.12 nM.
Work on `O=C(Nc1ccccc1)c1cccc(CN2C(=O)N(Cc3cccc(C(=O)Nc4ccccc4)c3)[C@H](Cc3ccccc3)[C@H](O)[C@@H](O)[C@H]2Cc2ccccc2)c1` yielded an IC90 [1] of 510 nM, a Ki [2] of 0.43 nM and a Ki [3] of 0.37 nM.
For `CC(C)c1nc(CN(C)C(=O)N[C@H](C(=O)N[C@@H](Cc2ccccc2)C[C@H](O)[C@H](Cc2ccccc2)NC(=O)OCc2cncs2)C(C)C)cs1` [RITONAVIR], the IC90 [1] was 76 nM.
Compound `O=C(Nc1nncs1)c1cccc(CN2C(=O)N(Cc3cccc(C(=O)Nc4nncs4)c3)[C@H](Cc3ccccc3)[C@H](O)[C@@H](O)[C@H]2Cc2ccccc2)c1` has an IC90 [1] of 51.3 nM and a Ki [2] of 0.11 nM.
In the case of `CC(C)(C)NC(=O)[C@@H]1C[C@@H]2CCCC[C@@H]2CN1C[C@@H](O)[C@H](Cc1ccccc1)NC(=O)[C@H](CC(N)=O)NC(=O)c1ccc2ccccc2n1`, the IC90 [1] is reported as 10.4 nM.
`O=C(Nc1nnc(C(F)(F)F)s1)c1cccc(CN2C(=O)N(Cc3cccc(C(=O)Nc4nnc(C(F)(F)F)s4)c3)[C@H](Cc3ccccc3)[C@H](O)[C@@H](O)[C@H]2Cc2ccccc2)c1` gave an IC90 [1] of 74.8 nM and a Ki [2] of 0.18 nM.
`Cc1csc(NC(=O)c2cccc(CN3C(=O)N(Cc4cccc(C(=O)Nc5nc(C)cs5)c4)[C@H](Cc4ccccc4)[C@H](O)[C@@H](O)[C@H]3Cc3ccccc3)c2)n1` showed an IC90 [1] of 4.1 nM and a Ki [2] of 0.025 nM.
